Source: ChEMBL document CHEMBL1148092, “Novel Ca(2+)-ATPase inhibitors from the dried root tubers of Polygonum Multiflorum” (J Nat Prod, 1994)
pIC50: −log10 of the molar value. Calls of active or inactive are those of the source. The calls are words filed in the database; no cut-off is given here.

Experiments:
Format in all cases: cell-based
Homo sapiens [1] = species on record: Homo sapiens; assay: Inhibition of Ca2+ ATPase activity in human red blood cells at 200 uM by spectrophotometry
In short: (§1)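 Calmodulin-depleted membranes from human packed erythrocytes (2.5 mg/ml) were incubated for 1 h at 37° in 65 mM KCl, 20 mM K-HEPES, 5 mM MgCl2, 50 μM CaCl2 (50.4 μM free Ca2+), 0.1 μM calmodulin and 0.1 mM EGTA. Test agents in DMSO (2.5% final) were added before 2 mM ATP (pH 7.4). Released phosphate was read spectrometrically, Mg2+-ATPase activity was subtracted, and assays were run in duplicate.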

Homo sapiens [2] = species on record: Homo sapiens; assay: Inhibition of Mg2+ ATPase activity in human red blood cells at 50 uM by spectrophotometry
In short: (§2)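 Mg2+-ATPase was assayed with calmodulin-depleted human erythrocyte membranes (2.5 mg/ml) at 37° for 1 h, without added CaCl2, in 65 mM KCl, 20 mM K-HEPES, 5 mM MgCl2, 0.1 μM calmodulin and 0.1 mM EGTA. Compounds in DMSO (2.5% final) were added before starting with 2 mM ATP (pH 7.4). Liberated phosphate was measured spectrometrically, in duplicate.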

Homo sapiens [3] = species on record: Homo sapiens; assay: Inhibition of Ca2+ ATPase activity in human red blood cells at 100 uM by spectrophotometry; in short: as §1
Homo sapiens [4] = species on record: Homo sapiens; assay: Inhibition of Mg2+ ATPase activity in human red blood cells at 100 uM by spectrophotometry; in short: as §2
Homo sapiens [5] = species on record: Homo sapiens; assay: Inhibition of Mg2+ ATPase activity in human red blood cells at 200 uM by spectrophotometry; in short: as §2
Homo sapiens [6] = species on record: Homo sapiens; assay: Inhibition of Ca2+ ATPase activity in human red blood cells at 25 uM by spectrophotometry; in short: as §1
Homo sapiens [7] = species on record: Homo sapiens; assay: Inhibition of Ca2+ ATPase activity in human red blood cells at 50 uM by spectrophotometry; in short: as §1
Homo sapiens [8] = species on record: Homo sapiens; assay: Inhibition of Mg2+ ATPase activity in human red blood cells at 25 uM by spectrophotometry; in short: as §2
Homo sapiens [9] = species on record: Homo sapiens; assay: Inhibition of Ca2+ ATPase activity in human red blood cells at 1600 uM by spectrophotometry; in short: as §1
Homo sapiens [10] = species on record: Homo sapiens; assay: Inhibition of Mg2+ ATPase activity in human red blood cells at 400 uM by spectrophotometry; in short: as §2
Homo sapiens [11] = species on record: Homo sapiens; assay: Inhibition of Ca2+ ATPase activity in human red blood cells at 400 uM by spectrophotometry; in short: as §1
Homo sapiens [12] = species on record: Homo sapiens; assay: Inhibition of Mg2+ ATPase activity in human red blood cells at 1600 uM by spectrophotometry; in short: as §2
[13] = Inhibition of Ca2+ ATPase activity in human red blood cells by spectrophotometry; in short: as §1
Homo sapiens [14] = species on record: Homo sapiens; assay: Inhibition of Ca2+ ATPase activity in human red blood cells at 800 uM by spectrophotometry; in short: as §1
Homo sapiens [15] = species on record: Homo sapiens; assay: Inhibition of Mg2+ ATPase activity in human red blood cells at 800 uM by spectrophotometry; in short: as §2

| SMILES | Activity (Homo sapiens [9]) | inhibition (Homo sapiens [1]) | inhibition (Homo sapiens [2]) | inhibition (Homo sapiens [3]) | inhibition (Homo sapiens [4]) | inhibition (Homo sapiens [11]) | pIC50 [13] | inhibition (Homo sapiens [5]) | inhibition (Homo sapiens [14]) | inhibition (Homo sapiens [6]) | inhibition (Homo sapiens [7]) | inhibition (Homo sapiens [15]) | inhibition (Homo sapiens [8]) | also measured |
| --- | --- | --- | --- | --- | --- | --- | --- | --- | --- | --- | --- | --- | --- | --- |
| OC[C@H]1O[C@@H](Oc2cc(O)cc(O)c2/C=C/c2ccc(O)cc2)[C@H](O)[C@@H](O)[C@@H]1O | – | – | – | – | – | – | – | – | – | – | – | – | – | Activity (Homo sapiens [1]): inactive; Activity (Homo sapiens [2]): inactive; Activity (Homo sapiens [3]): inactive; Activity (Homo sapiens [4]): inactive; Activity (Homo sapiens [5]): inactive; Activity (Homo sapiens [6]): inactive; Activity (Homo sapiens [7]): inactive; Activity (Homo sapiens [8]): inactive |
| COc1ccc(/C=C/c2cc(O)cc(O[C@@H]3O[C@H](CO)[C@@H](O)[C@H](O)[C@H]3O)c2)cc1O | inactive | – | – | – | – | – | – | – | – | – | – | – | – | – |
| OC[C@H]1O[C@@H](Oc2c(O)cc(O)cc2/C=C/c2ccc(O)cc2)[C@H](O)[C@@H](O)[C@@H]1O | – | 44% | 25% | 15% | 28% | 70% | 3.62 | 41% | 95% | 8% | 8% | 62% | 14% | inhibition (Homo sapiens [10]): 56%; inhibition (Homo sapiens [12]): 75%; inhibition (Homo sapiens [9]): 98% |
| CCC/C=C1/OC(=O)C2=C1CC[C@H](O)[C@H]2O (relative stereo) | – | 36% | 13% | 8% | 32% | 72% | 3.59 | 32% | 87% | 0% | 3% | 71% | 21% | inhibition (Homo sapiens [12]): 82%; inhibition (Homo sapiens [9]): 94% |
| O=C(O)c1cc(O)c2c(c1)C(=O)c1cccc(O)c1C2=O | inactive | – | – | – | – | – | – | – | – | – | – | – | – | – |
| Cc1cc(O)c2c(c1)C(=O)c1cc(O)cc(O)c1C2=O | inactive | – | – | – | – | – | – | – | – | – | – | – | – | – |
| Cc1cc(O)c2c(c1)C(=O)c1cccc(O)c1C2=O | inactive | – | – | – | – | – | – | – | – | – | – | – | – | – |
| CCC/C=C1/OC(=O)C2=C1CC[C@H](O)[C@@H]2O (relative stereo) | – | 62% | 17% | 27% | 36% | 79% | 3.80 | 52% | 90% | 0% | 0% | 85% | 0% | inhibition (Homo sapiens [10]): 67% |
